Measurements: PubChem BioAssay AID504382 (The Scripps Research Institute Molecular Screening Center, 2011)
Hit rate of the full screen: of about 2,500 compounds, about 460 (18%) were called active. These entries were drawn from the full list. Unmarked numbers belong to inactive results.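 The calls were made as follows: active = mean activation above a cutoff of low control average plus 3 SD from the earlier screen (cut at about 12% in these data); inactive = the rest.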

experiment: compound fluorescence interference without thin filaments, confirmation, artefact control for cardiac RTF calcium sensitizer project, biochemical (AID 504382); conditions: IANBD fluorescence interference counterscreen, buffer, EC20 Ca2+; at 7.2 µM; stronger effect = higher value; scaled: EC20 calcium 0, EC100 calcium 100
Method in brief: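 Also added: EC20 calcium, 0.472 mM; dosing: single nominal 7.2 µM compound dose, 0.7% DMSO final; timing: 15 min, 25 °C; detection: fluorescence intensity, excitation 480 nm, emission 540 nm; replicates: each compound tested in triplicate wells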

Row | SMILES | fluorescence artifact activation
1 | N#C/C(=C/c1ccc(-c2ccccc2)o1)c1nc(-c2cccs2)cs1 | 19.2% (active)
2 | CN1/C(=C\C=C2/SC(=S)NC2=O)C(C)(C)c2ccccc21 | 0.11%
3 | CCOc1ccc2ccccc2c1CNCCN1CCOCC1 | 9.02%
4 | Cc1nn(-c2ccccc2)c(N2CCCC2)c1/C=C1\N=C(c2ccc(OC(C)C)cc2)OC1=O | 0.42%
5 | Cc1c(Cl)c([N+](=O)[O-])nn1CC(=O)N1CCN(C23CC4CC(CC(C4)C2)C3)CC1 | 0.69%
6 | O=C(OCCN1C(=O)c2cccc3c(N4CCOCC4)ccc(c23)C1=O)c1ccccc1Cl | 0.47%
7 | CC(=O)Nc1ccc(N2C(=O)c3cccc4c(O)ccc(c34)C2=O)cc1 | 0.2%
8 | O=C(NC1CCCCC1)C(c1ccc(F)cc1)N(Cc1ccccc1)C(=O)CN1C(=O)c2ccccc2S1(=O)=O (stereo not drawn) | 27.8% (active)
9 | CC(C)Cn1c(N)c(C(=O)COC(=O)c2cc(F)cc(F)c2)c(=O)n(C)c1=O | 40.2% (active)
10 | O=C1CSC(=S)N1c1ccc(O)cc1 | 0.03%
11 | O=C(CNC(=O)C12CC3CC(CC(C3)C1)C2)OCC(=O)N1CCCCC1 | 0.38%
12 | Cc1ccnc(N/C=C(\C#N)c2nc(-c3cccc(Br)c3)cs2)c1 | 5.15%
13 | CCOC(=O)/C(=C\c1c[nH]c2ccccc12)NC(C)=O | 7.92%
14 | O=C(CSCc1ccco1)NC1CCCC1 | 5.75%
15 | O=C(Nc1ccc(Br)cc1)c1ccc(Br)c(S(=O)(=O)Nc2cccnc2)c1 | 4.66%
16 | COc1ccccc1N1C(=O)c2cccc3c(N(C)CCO)ccc(c23)C1=O | 0.41%
17 | O=C(N/N=C\c1c(O)ccc2ccccc12)c1cncc(Br)c1 | 0.16%
18 | CN(C)CCNC(=O)c1c(CSc2ccc(Cl)cc2)noc1C(=O)NCc1ccccc1 | 0.05%
19 | CC1(C)CCN2CCC(C)(C)c3c(O)ccc1c32 | 11.3%
20 | Cc1[nH]c2ccccc2c1/C=C/c1cc[n+](C)cc1 | 3%
21 | O=C(Nc1ccccc1-c1ccccc1)c1ccc(Cl)c([N+](=O)[O-])c1 | 8.22%
22 | COc1cccc(/C(O)=C/c2nc3ccc(C(=O)NCCc4cccc(C)c4)cc3[nH]c2=O)c1 | 0.04%
23 | Cc1cccc(CN2C(=O)N/C(=C/c3ccc(C)s3)C2=O)c1 | 0.03%
24 | O=C(c1ccccc1)c1ccc(O)cc1O | 24.9% (active)

Row | SMILES | fluorescence artifact activation
25 | COc1ccc(-c2nnc(-c3cccnc3)o2)cc1 | 15.1% (active)
26 | COc1ccc(C2C(C#N)=C(N)N(c3cccnc3)C3=C2C(=O)CCC3)cc1Cn1cc([N+](=O)[O-])cn1 (stereo not drawn) | 4.77%
27 | Cc1cc(C)c[n+](-c2[nH]c(=O)sc2/C=N/NC([S-])=Nc2ccccc2)c1 | 0.17%
28 | Clc1ccc(-n2cc(-c3ccc(Br)cc3)[n+]3c2CCCCC3)cc1 | -0.05%
29 | COc1cccc(/C=C/C(=C2\C(=O)N(c3ccccc3)N=C2C)c2ccc(Br)cc2)c1OC | 0.1%
30 | CCN(CC(=O)Nc1ccccc1C(F)(F)F)C(=O)c1ccc(-n2nc(C)c(CCC(=O)OC)c2C)cc1 | 8.41%
31 | CCOCCCNC(=S)NCCCNc1nc2c(C)cc(C)cc2cc1C#N | 0.14%
32 | CCCCCn1nc(-c2ccccc2)c2nc3ccccc3nc21 | 20.1% (active)
33 | Cc1c(C)[n+](=O)c(-c2ccc(Br)cc2)c(C)n1[O-] | 412% (active)
34 | CCC/C(C#Cc1ccc(N(C)C)cc1)=C1/c2ccccc2C(=O)N1c1ccccc1 | 17.9% (active)
35 | CCOc1ccccc1N1CCN(CC(=O)N(CC(C)C)c2c(N)n(CC(C)C)c(=O)[nH]c2=O)CC1 | 13.8% (active)
36 | COc1ccc(C2OC34CCCCC3C(C#N)(C#N)C2(C#N)C(=N)O4)cc1 (stereo not drawn) | 0.16%
37 | CC(=O)Nc1ccc(Nc2c3c4c(cccc4n(C)c2=O)C(=O)c2ccccc2-3)cc1 | 5.51%
38 | Nc1ccc(-c2c3ccc(=O)cc-3oc3cc(O)ccc23)cc1C(=O)O | -0.02%
39 | CCOC(=O)CN1C(=O)N[C@@H](c2cccc(C(F)(F)F)c2)C(C(=O)OC)=C1C | 0.03%
40 | C[C@H](CO)N1C[C@H](C)[C@@H](CN(C)Cc2ccncc2)Oc2c(NC(=O)c3ccncc3)cccc2C1=O | 1.32%
41 | CCCCOc1[nH]c2nc(-c3ccco3)n(Cc3ccco3)c(=N)c2c1C#N | 0.23%
42 | N#Cc1c(N)oc(-c2ccccc2)c1-c1ccccc1 | 4.93%
43 | O=C(N/N=C/c1ccccc1OC(=O)c1ccc2c(c1)OCO2)c1cccc(F)c1 | 17.8% (active)
44 | COc1cccc(/C=N/Nc2nnc(C)n2N)c1O | 0.12%
45 | CN1C/C(=C\c2ccc(N3CCOCC3)cc2)C(=O)/C(=C/c2ccc(N3CCOCC3)cc2)C1 | 0.12%
46 | CCCN1C(=O)S/C(=C/c2ccc(N3CCOCC3)o2)C1=O | 31.7% (active)
47 | Cn1cccc1/C=C1\SC(=S)N(NC(=O)c2ccc(Cl)cc2)C1=O | 0.86%
48 | O=C(O)C1CCCCC1C(=O)Nc1ccc(-c2ccccc2)cc1 (stereo not drawn) | 0.17%

Row | SMILES | fluorescence artifact activation
49 | O=C1S/C(=C/c2ccc(N3CCOCC3)o2)C(=O)N1Cc1ccc(F)cc1 | 16.8% (active)
50 | COc1cc(NC(=O)C2CCCCN2)ccc1OCC(C)C (stereo not drawn) | 2.06%
51 | N#C/C(=C/c1ccc(N2CCOCC2)o1)C(=O)N1CCOCC1 | 0.41%
52 | O=C(NCCc1ccccc1)C1CCN(c2ncccn2)CC1 | 0.16%
53 | COc1ccc(-n2c(O)c(/C=N/NS(=O)(=O)c3cc(C)ccc3C)c3ccccc3c2=O)cc1OC | 0.84%
54 | O=C(NCc1ccco1)c1cccc2c1C(=O)c1ccc(N3CCCC3)cc1S2(=O)=O | 0.41%
55 | CC(=O)c1ccc(C(=O)Nc2sc3c(c2C(N)=O)CCN(Cc2ccccc2)C3)cc1 | -0.06%
56 | COc1ccccc1C1=NOC(Cn2c(=O)c3c(ncn3C)n(C)c2=O)C1 (stereo not drawn) | 0.23%
57 | N#CC1(C#N)CC(C=O)=C(N)C1(C#N)CC(=O)c1ccc(F)cc1 (stereo not drawn) | 2.93%
58 | COC1C(CO)OC(n2c3c(Cl)cccc3c3c4c(c5c6cccc(Cl)c6[nH]c5c32)C(=O)NC4=O)C(O)C1O (stereo not drawn) | 0.02%
59 | CN(C)NC(=S)Nc1ccc(S(=O)(=O)N2CCCCC2)cc1 | 2.09%
60 | CCN(CC)c1ccc(/C=C(\C#N)C(=O)c2ccc(Br)cc2)cc1 | -0.11%
61 | C=CCn1c(C)cc(-c2csc(N)n2)c1C | 2.95%
62 | CCOc1ccc(CCNC(=O)c2ccc(CNS(=O)(=O)c3ccccc3)cc2)cc1OCC | 0.06%
63 | COc1ccc(/C=C2\Oc3cc(OCC(=O)N4CCC(C(=O)O)CC4)ccc3C2=O)c(OC)c1 | 84% (active)
64 | O=C(C1=NN[C@@H]2C(=O)N(c3ccccc3C(F)(F)F)C(=O)[C@H]12)c1ccc2ccccc2n1 | 22.3% (active)
65 | Cc1cc(/C=C2/NC(=O)N(Cc3ccccc3F)C2=O)c(C)n1C | 5.71%
66 | Cc1ccc(Cl)c2c(N=Nc3ccccc3)c(O)[nH]c12 | 0.17%
67 | CCN(CC)CC(C(=O)N(CC)CC)P(=O)(c1ccccc1)c1ccccc1 (stereo not drawn) | 1.03%
68 | O=C1C=C(NCc2ccco2)CC(c2ccc(Cl)cc2)C1 (stereo not drawn) | 0.31%
69 | CCNC(=S)N/N=C/c1sc(N2CCCCC2)nc1-c1cccs1 | 0.09%
70 | Cc1ccccc1-n1c(O)c(/C=C/C=Nc2ccccc2)c(=O)[nH]c1=O | 2.27%
71 | O=C(O)C1=C[C@H](c2ccccc2)C[C@H](OCc2ccc(CO)cc2)O1 | 0.07%
72 | COc1ccc(CNCc2cccc(Cl)c2)cc1 | 0.14%

Row | SMILES | fluorescence artifact activation
73 | C/C(=N/NC(=O)CNC(=O)Cc1ccccc1)c1ccco1 | 0%
74 | O=C1c2cccc3c([N+](=O)[O-])ccc(c23)C(=O)N1Cc1cccnc1 | 0.04%
75 | CCOC(=O)C1=C(C)N=c2s/c(=C\c3ccc(OCC(=O)O)cc3)c(=O)n2C1c1ccc(Cl)cc1 (stereo not drawn) | 0.05%
76 | Cc1ccc(-c2nc3sc(C#N)c(N)n3c(=O)c2C#N)cc1 | 0.13%
77 | O=C(CSc1nc2cc(Cl)ccc2s1)c1cc2ccccc2o1 | 39.2% (active)
78 | O=C(CSc1nnc(COc2ccccc2)o1)N1CCN(c2ccccc2)CC1 | 12% (active)
79 | O=C(Cc1ccc(NC(=O)C2CCCN(C(=O)C3CCCCC3)C2)cc1)Nc1cccc(C(=O)N2CCCC2)c1 (stereo not drawn) | 0.41%
80 | CN1CCN(c2nc3c(c(=O)n(C)c(=O)n3C)n2Cc2ccccc2F)CC1 | 0.14%
81 | Cc1cc(Cn2nc(C(=O)NCC3CC3)cc2-c2ccccc2)on1 | 0.04%
82 | CCCCN(C(=O)c1ccc2c(c1)OCCO2)c1c(N)n(CCCC)c(=O)[nH]c1=O | -0.02%
83 | COc1ccc(C2NN=C(c3c[nH]c4ccccc34)C2O)cc1 (stereo not drawn) | 8.63%
84 | Cc1nc([N+](=O)[O-])c(Br)n1CC(=O)c1ccc2ccccc2c1 | 0.15%
85 | Cc1cccc(C)c1NC(=O)CNC(=O)Cc1ccc(Br)cc1 | 0.05%
86 | N#C/C(=C\c1ccc(N2CCOCC2)o1)C(=O)NC1CCCCC1 | 10.5%
87 | O=C1CCCC(=NNC(=O)c2cc3ccccc3cc2O)C1 | 0.08%
88 | CCOC(=O)C1CCCN(C2=NC(=O)/C(=C/c3ccc(N(C)C)cc3)S2)C1 (stereo not drawn) | 0.84%
89 | CC1(C)CC(=O)C=C(NCc2ccc(Cl)c(Cl)c2)C1 | -0.02%
90 | COc1ccc2c(Cl)c(C(=O)N/N=C3\CCCC(=O)C3)sc2c1 | 16.2% (active)
91 | Cc1cc(O)c(CN(C)C)c2c1C(=O)/C(=C/c1ccco1)O2 | 0%
92 | COc1ccc(/C=C2\SC(=O)NC2=S)cc1OC | 0.32%
93 | O=C(NCCNC(=O)c1cccs1)c1ccco1 | 10.5%
